One block for each compound: values may come before it. Calls of active or inactive are those of the source. The calls are words filed in the database; no cut-off is given here.
Assays:
[1] = biological target: T1, Bile acid receptor (Homo sapiens) (UniProt Q96RI1); assay: Agonist activity at GAL4-fused human FXR LBD expressed in human HepG2 cells up to 2 uM after 20 hrs by luciferase reporter gene assay; assay type: cell-based
T1 sequence (whole entry): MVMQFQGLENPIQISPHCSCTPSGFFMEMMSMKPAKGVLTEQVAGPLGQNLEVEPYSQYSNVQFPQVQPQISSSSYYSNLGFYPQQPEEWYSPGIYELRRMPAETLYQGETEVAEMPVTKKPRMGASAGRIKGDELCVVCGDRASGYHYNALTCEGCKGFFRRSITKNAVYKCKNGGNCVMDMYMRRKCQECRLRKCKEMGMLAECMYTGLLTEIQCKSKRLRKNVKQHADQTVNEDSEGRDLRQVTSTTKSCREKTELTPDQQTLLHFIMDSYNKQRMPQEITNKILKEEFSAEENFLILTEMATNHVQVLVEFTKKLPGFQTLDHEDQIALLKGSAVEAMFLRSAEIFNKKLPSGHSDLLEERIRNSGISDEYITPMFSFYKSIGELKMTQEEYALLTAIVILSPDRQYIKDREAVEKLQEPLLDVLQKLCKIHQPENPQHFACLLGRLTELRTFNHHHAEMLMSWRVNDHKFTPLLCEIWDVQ
Outline: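 HepG2 in MEM/10% FBS, calcium-phosphate co-transfection 24 h after seeding with GAL4-FXR-LBD (30 ng), pGAL5TKpGL3 luciferase reporter (100 ng) and pCMVβgal (250 ng); 4 h later, 20 h ligand exposure in triplicate. Luciferase normalized to β-galactosidase (ONPG); efficacy as % of maximal fold induction of chenodeoxycholic acid reference; tested up to 2 μM.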

[2] = test system: HepG2; assay: Cytotoxicity against human HepG2 cells at >2 uM; assay type: cell-based
[3] = biological target: T2, Peroxisome proliferator-activated receptor delta (Homo sapiens, UniProt Q03181); assay: Transactivation of GAL4-fused human PPARdelta LBD expressed in human HepG2 cells after 20 hrs by luciferase reporter gene assay; assay type: cell-based
T2 sequence (Q03181 whole entry): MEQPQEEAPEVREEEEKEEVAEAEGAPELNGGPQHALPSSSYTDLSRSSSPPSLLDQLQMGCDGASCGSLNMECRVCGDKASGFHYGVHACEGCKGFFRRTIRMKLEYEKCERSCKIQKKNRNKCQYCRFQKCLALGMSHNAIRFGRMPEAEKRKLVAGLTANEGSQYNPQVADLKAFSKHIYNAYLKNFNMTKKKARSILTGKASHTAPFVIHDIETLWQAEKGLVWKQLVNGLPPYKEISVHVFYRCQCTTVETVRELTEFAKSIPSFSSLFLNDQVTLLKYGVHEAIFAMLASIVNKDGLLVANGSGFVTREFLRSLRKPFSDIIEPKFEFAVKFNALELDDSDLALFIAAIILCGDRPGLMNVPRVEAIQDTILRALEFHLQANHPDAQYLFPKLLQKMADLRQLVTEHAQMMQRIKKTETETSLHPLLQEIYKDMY
Outline: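 HepG2 cells seeded 10⁵/well, transfected after 24 h by calcium phosphate with GAL4-PPARδ-LBD (30 ng), pGAL5TKpGL3 luciferase reporter (100 ng) and pCMVβgal (250 ng); 4 h later treated 20 h in triplicate with ligands up to 2 μM. Luciferase in cell extracts normalised to β-galactosidase (ONPG); efficacy as % of maximal fold induction of reference agonist L-165,041; experiments repeated at least twice.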

[4] = biological target: T2, Peroxisome proliferator-activated receptor delta; assay: Binding affinity to PPARdelta (unknown origin) assessed as thermodynamic dissociation constant by SPR assay; conditions: read-out: Kd
[5] = biological target: T3, Peroxisome proliferator-activated receptor alpha (Homo sapiens, UniProt Q07869); assay: Binding affinity to PPARalpha (unknown origin) assessed as thermodynamic dissociation constant by SPR assay
T3 sequence (Q07869 whole entry): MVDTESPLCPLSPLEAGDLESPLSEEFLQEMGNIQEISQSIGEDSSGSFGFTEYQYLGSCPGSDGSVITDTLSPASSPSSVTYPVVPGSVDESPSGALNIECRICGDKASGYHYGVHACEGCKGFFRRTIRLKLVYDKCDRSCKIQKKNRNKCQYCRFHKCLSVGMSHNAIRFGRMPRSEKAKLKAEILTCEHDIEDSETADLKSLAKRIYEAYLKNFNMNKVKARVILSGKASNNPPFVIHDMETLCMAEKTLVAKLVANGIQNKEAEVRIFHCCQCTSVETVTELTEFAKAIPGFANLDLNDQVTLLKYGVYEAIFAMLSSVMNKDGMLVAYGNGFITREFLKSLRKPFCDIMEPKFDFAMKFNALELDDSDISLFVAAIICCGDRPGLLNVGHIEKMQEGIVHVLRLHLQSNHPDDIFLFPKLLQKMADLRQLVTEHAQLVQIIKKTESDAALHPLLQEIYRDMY

[6] = biological target: T4, Peroxisome proliferator-activated receptor gamma (Homo sapiens, UniProt P37231); assay: Binding affinity to PPARgamma (unknown origin) assessed as thermodynamic dissociation constant by SPR assay
T4 sequence (P37231 whole entry): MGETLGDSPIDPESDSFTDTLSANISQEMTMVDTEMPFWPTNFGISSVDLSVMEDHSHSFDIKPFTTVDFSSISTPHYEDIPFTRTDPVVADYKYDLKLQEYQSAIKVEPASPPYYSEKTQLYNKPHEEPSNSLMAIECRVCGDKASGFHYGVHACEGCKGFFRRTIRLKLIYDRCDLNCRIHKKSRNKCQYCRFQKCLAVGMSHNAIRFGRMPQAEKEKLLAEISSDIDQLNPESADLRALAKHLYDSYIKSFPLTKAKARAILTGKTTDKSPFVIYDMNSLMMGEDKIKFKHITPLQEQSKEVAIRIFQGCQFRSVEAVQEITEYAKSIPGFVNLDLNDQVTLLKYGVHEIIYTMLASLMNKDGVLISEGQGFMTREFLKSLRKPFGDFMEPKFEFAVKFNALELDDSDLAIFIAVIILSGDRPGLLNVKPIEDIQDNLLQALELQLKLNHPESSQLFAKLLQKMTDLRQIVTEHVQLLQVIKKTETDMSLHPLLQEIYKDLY

[7] = biological target: T4, Peroxisome proliferator-activated receptor gamma; assay: Binding affinity to PPARgamma (unknown origin) assessed as kinetic dissociation constant by SPR assay
[8] = biological target: T2, Peroxisome proliferator-activated receptor delta; assay: Binding affinity to PPARdelta (unknown origin) assessed as kinetic dissociation constant by SPR assay
[9] = biological target: T3, Peroxisome proliferator-activated receptor alpha; assay: Binding affinity to PPARalpha (unknown origin) assessed as kinetic dissociation constant by SPR assay
[10] = biological target: T5, Peroxisome proliferator-activated receptor alpha (Homo sapiens) (UniProt Q07869); assay: Agonist activity at PPARalpha in human HepG2 cells assessed as increase in mitochondrial mass at 1 uM by CellLight Mitochondria-GFP staining based fluorescent microscopic method relative to control; assay type: cell-based
T5 sequence (whole entry): T3 sequence (Q07869 whole entry)
Outline: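 Serum-free HepG2 at 60% confluence transduced with Mitochondria-GFP BacMam 2.0 (50 particles/cell) and given 1 μM compound or 50 μM Wy-14,643 for 24 h. Imaged at 20x with GFP filters (ex 485/em 535 nm); separately, SDS/Tris pH 7.5 lysates read at ex 475, em 500-550 nm. Mean ± SD of three experiments, ANOVA/Bonferroni.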

[11] = biological target: T6, Peroxisome proliferator-activated receptor gamma (Homo sapiens) (UniProt P37231); assay: Agonist activity at PPARgamma in human HT-29 cells assessed as upregulation of p21waf1/cip1 protein expression at 10 uM after 48 hrs by Western blot method; assay type: cell-based
T6 sequence (whole entry): T4 sequence (P37231 whole entry)
Outline: (§1)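 HT-29 or HEK293T cells in DMEM/10% FBS treated 48 h with 10 μM compound (DMSO vehicle, final below 0.1%). RIPA lysates (with protease inhibitors), 80 μg protein per lane immunoblotted for p21waf1/cip1 with β-actin loading control; densitometric p21/β-actin ratio, mean ± SD of at least three independent experiments.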

[12] = biological target: T5, Peroxisome proliferator-activated receptor alpha (Homo sapiens); assay: Agonist activity at PPARalpha in human HepG2 cells assessed as increase in CAC mRNA level at 1 uM after 24 hrs by RT-PCR method; assay type: cell-based
Outline: (§2)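 Serum-free HepG2 exposed 24 h to 1 μM test agent (Wy-14,643 reference at 50 μM). RNA extracted from 1x10⁶ cells; TaqMan real-time RT-PCR for CAC, CPT1 or PPARα, normalized to β-actin. Mean ± SD of three independent duplicate experiments; one-way ANOVA with Bonferroni test.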

[13] = test system: HEK-293T; assay: Effect on p21waf1/cip1 protein expression in HEK293T cells at 10 uM after 48 hrs by Western blot method; assay type: cell-based; conditions: human; outline: as §1
[14] = biological target: T5, Peroxisome proliferator-activated receptor alpha (Homo sapiens); assay: Agonist activity at PPARalpha assessed as induction of positive regulatory loop based receptor transcriptional activation by measuring upregulation of PPARalpha protein expression level in human HepG2 cells at 1 uM after 48 hrs by Western blot method; assay type: cell-based
Outline: (§3)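 HepG2 serum-depleted 24 h, then treated 48 h with 1 μM compound (Wy-14,643 at 50 μM as reference). Nitrocellulose immunoblots probed for CAC, CPT1 or PPARα with β-actin loading control, chemiluminescent detection; band densitometry expressed as fold change versus untreated cells; three independent experiments.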

[15] = biological target: T5, Peroxisome proliferator-activated receptor alpha (Homo sapiens); assay: Agonist activity at PPARalpha in human HepG2 cells assessed as increase in CPT1 protein expression level at 1 uM after 48 hrs by Western blot method; assay type: cell-based; outline: as §3
[16] = biological target: T4, Peroxisome proliferator-activated receptor gamma; assay: Transactivation of GAL4-fused human PPARgamma LBD expressed in human HepG2 cells after 20 hrs by luciferase reporter gene assay; assay type: cell-based
[17] = biological target: T5, Peroxisome proliferator-activated receptor alpha (Homo sapiens); assay: Agonist activity at PPARalpha assessed as induction of positive regulatory loop based receptor transcriptional activation by measuring upregulation of PPARalpha mRNA level in human HepG2 cells at 1 uM after 24 hrs by RT-PCR method; assay type: cell-based; outline: as §2
[18] = biological target: T6, Peroxisome proliferator-activated receptor gamma (Homo sapiens); assay: Agonist activity at PPARgamma in human HT-29 cells harboring APC mutant assessed as inhibition of Wnt/beta-catenin signaling pathway by measuring decrease in c-Myc level at 10 uM treated for 24 hrs by Western blot method; assay type: cell-based
Outline: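 RIPA lysates, 80 μg protein immunoblotted for c-Myc with β-actin loading control; c-Myc/β-actin densitometry, mean ± SD of at least three independent experiments.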

[19] = biological target: T3, Peroxisome proliferator-activated receptor alpha; assay: Transactivation of GAL4-fused human PPARalpa LBD expressed in human HepG2 cells after 20 hrs by luciferase reporter gene assay; assay type: cell-based
[20] = biological target: T5, Peroxisome proliferator-activated receptor alpha (Homo sapiens); assay: Agonist activity at PPARalpha in human HepG2 cells assessed as increase in CAC protein expression level at 1 uM after 48 hrs by Western blot method; assay type: cell-based; outline: as §3
[21] = biological target: T5, Peroxisome proliferator-activated receptor alpha (Homo sapiens); assay: Agonist activity at PPARalpha in human HepG2 cells assessed as increase in CPT1 mRNA level at 1 uM after 24 hrs by RT-PCR method; assay type: cell-based; outline: as §2
[22] = test system: HT-29; assay: Growth inhibition of human HT-29 cells assessed as cell vitality up to 10 uM up to 72 hrs by hemocytometry relative to control; assay type: functional; set-up: scale not given: the % may be the effect or the level left
Outline: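 Exponentially growing HT-29 colon adenocarcinoma cells (D-MEM, 10% FBS, 37 °C, 5% CO2) exposed to vehicle (DMSO, final <0.1%) or 1, 5 and 10 μM compound in 10% FBS medium for 24, 48 and 72 hs; cells washed, trypsinized and counted by Bürker hemocytometer, three counts per well. Viability relative to vehicle; mean ± SD of three independent experiments in duplicate.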

SMILES: CCCc1c(OCCCOc2ccc(OCC(=O)O)cc2)ccc(C(C)=O)c1O
- EC50 [3]: 20 nM
- Kd [4]: 76.4 nM
- Kd [5]: Not Active
- Kd [6]: Not Active
- Kd [7]: Not Active
- Kd [8]: 0.43 s⁻¹
- Kd [9]: Not Active

SMILES: Cc1oc(-c2ccccc2)nc1COc1ccc(Cc2ccc(OC(C)C(=O)O)cc2)cc1 (configuration not stated)
- Activity [10]: 30%
- Activity [1]: inactive
- Activity [2]: Toxic
- Activity [11]: Active
- Activity [12]: Active
- Activity [13]: Non-Toxic
- Activity [14]: Active
- Activity [15]: Active
- EC50 [16]: 290 nM
- Activity [17]: Active
- Activity [18]: Active
- EC50 [19]: 100 nM
- Activity [20]: Active
- Activity [21]: Active
- Activity [22]: 70%

SMILES: CN(CCOc1ccc(CC2SC(=O)NC2=O)cc1)c1ccccn1 (configuration not stated) [ROSIGLITAZONE]
- Kd [5]: Not Active
- Kd [9]: Not Active
- Activity [22]: 65%

SMILES: CC(Oc1ccc(Cc2ccc(OCc3coc(-c4ccccc4)n3)cc2)cc1)C(=O)O (configuration not stated)
- Activity [1]: inactive
- Activity [2]: Toxic
- EC50 [16]: 290 nM
- EC50 [19]: 39 nM

The next lines start with results.

- Activity [1]: inactive
SMILES: CCC(CC)(c1ccc(OCc2nc(-c3c(Cl)cccc3Cl)oc2C)cc1)c1ccc(OC(C)C(=O)O)cc1 (configuration not stated)
- Activity [2]: Toxic

- Activity [1]: inactive
SMILES: CCC(CC)(c1ccc(OCc2coc(-c3c(Cl)cccc3Cl)n2)cc1)c1ccc(OC(C)C(=O)O)cc1 (configuration not stated)
- Activity [2]: Toxic

- Activity [1]: inactive
SMILES: CCC(CC)(c1ccc(OCc2nc(-c3ccccc3)oc2C)cc1)c1ccc(OC(C)C(=O)O)cc1 (configuration not stated)
- Activity [2]: Toxic

- Activity [1]: inactive
SMILES: CCC(CC)(c1ccc(OCc2coc(-c3ccccc3)n2)cc1)c1ccc(OC(C)C(=O)O)cc1 (configuration not stated)
- Activity [2]: Toxic

Reference: ChEMBL document CHEMBL4007396, “New diphenylmethane derivatives as peroxisome proliferator-activated receptor alpha/gamma dual agonists endowed with anti-proliferative effects and mitochondrial activity” (Eur J Med Chem, 2017)
